According to ChEMBL document CHEMBL4715800, “Synthesis and Antiviral Evaluation of Octadecyloxyethyl Benzyl 9-[(2-Phosphonomethoxy)ethyl]guanine (ODE-Bn-PMEG), a Potent Inhibitor of Transient HPV DNA Amplification” (J Med Chem, 2016):

What was measured:
[1] = Selectivity index, ratio of CC50 for HEK293 cells to EC50 for inhibition of HPV-16 DNA amplification in HEK293 cells
Method in brief: (§1)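 Ratio CC50/EC50 in HEK-293 cells. CC50 is by CellTiter-Glo. EC50 is by qPCR of HPV-11 or HPV-16 ori-plasmid amplification in cells cotransfected with type-matched E1/E2 expression vectors.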

[2] = Selectivity index, ratio of CC50 for C-33-A cells to EC90 for inhibition of HPV-16 DNA amplification in C-33-A cells
Method in brief: (§2)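 Ratio CC50/EC90. CC50 is from CellTiter-Glo cytotoxicity in C33A cells. EC90 is from NanoLuc luciferase readout of HPV-16 or -18 ori-plasmid replication in C33A cells cotransfected with type-matched E1/E2 vectors.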

[3] = system: HEK293; assay: Cytotoxicity in HEK293 cells by CellTiter-Glo assay; details: human, hek293
[4] = Selectivity index, ratio of CC50 for C-33-A cells to EC50 for inhibition of HPV-18 DNA amplification in C-33-A cells
Method in brief: (§3)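 Ratio CC50/EC50. CC50 is from CellTiter-Glo in C33A cells. EC50 is from NanoLuc luciferase readout of HPV ori-plasmid replication in C33A cells cotransfected with type-matched E1/E2 vectors.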

[5] = Inhibition of HSV2 replication in HFF cells incubated for 7 days; type: functional, cell-based, Human alphaherpesvirus 2
[6] = Inhibition of HPV-11 DNA amplification in HEK293 cells incubated for 48 hrs by qPCR analysis; type: functional, cell-based, human papillomavirus 11
Method in brief: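 HEK-293 cells cotransfected with an HPV-11 origin-containing plasmid and HPV-11 E1 and E2 expression vectors, then exposed to drug dilutions and incubated. Ori-plasmid amplification is measured by quantitative real-time PCR and EC50 is calculated. At least three independent experiments.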

[7] = Selectivity index, ratio of CC50 for C-33-A cells to EC90 for inhibition of HPV-18 DNA amplification in C-33-A cells; method in brief: as §2
[8] = Selectivity index, ratio of CC50 for HFF to EC50 for inhibition of HSV2 replication in HFF cells; type: toxicity, cell-based; details: human; for selectivity ratio: HFF cells, read-out: Ratio CC50/EC50
[9] = Cytotoxicity in human PBMC cells; type: cell-based
Method in brief: (§4)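 Human PBMCs infected with a clinical HIV-1 isolate, with AZT as positive control. EC50 and CC50 reported as mean ± SD of three replicates; selectivity index = CC50/EC50.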

[10] = Inhibition of HPV-16 DNA amplification in HEK293 cells incubated for 48 hrs by qPCR analysis; type: functional, cell-based, Human papillomavirus 16
Method in brief: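 HEK-293 cells cotransfected with an HPV-16 origin-containing plasmid and HPV-16 E1 and E2 expression vectors, then treated with drug dilutions and incubated. Ori-plasmid amplification quantified by real-time qPCR; EC50 calculated from at least three independent experiments.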

[11] = Selectivity index, ratio of CC50 for C-33-A cells to EC50 for inhibition of HPV-11 DNA amplification in C-33-A cells; method in brief: as §3
[12] = Selectivity index, ratio of CC50 for C-33-A cells to EC50 for inhibition of HPV-16 DNA amplification in C-33-A cells; method in brief: as §3
[13] = Selectivity index, ratio of CC50 for C-33-A cells to EC90 for inhibition of HPV-11 DNA amplification in C-33-A cells
[14] = Inhibition of HPV-16 DNA amplification in C-33-A cells incubated for 48 hrs by luciferase reporter gene assay; type: functional, cell-based, Human papillomavirus 16
Method in brief: (§5)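 HPV-negative cervical cancer C33A cells transiently transfected with type-matched HPV-11, -16 or -18 E1 and E2 expression vectors plus an ori-plasmid carrying a NanoLuc reporter. After drug dilutions and incubation, ori-plasmid replication is read as the rise in luciferase activity and EC50 is determined. Cytotoxicity (CC50) is measured in C33A cells by CellTiter-Glo.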

[15] = Selectivity index, ratio of CC50 for HEK293 cells to EC50 for inhibition of HPV-11 DNA amplification in HEK293 cells; method in brief: as §1
[16] = Inhibition of HIV1 92US727 replication in PHA-P-stimulated human PBMCs incubated for 7 days by reverse transcriptase activity based assay; type: functional, cell-based, Human immunodeficiency virus 1, PBMC
Method in brief: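 Human PBMCs infected with a clinical HIV-1 isolate, with AZT as the positive control. Results are the mean of three replicates.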

[17] = Inhibition of HPV-18 DNA amplification in C-33-A cells incubated for 48 hrs by luciferase reporter gene assay; type: functional, cell-based, human papillomavirus 18; method in brief: as §5
[18] = Inhibition of HPV-11 DNA amplification in C-33-A cells incubated for 48 hrs by luciferase reporter gene assay; type: functional, cell-based, human papillomavirus 11; method in brief: as §5
[19] = system: HFF; assay: (§6) Cytotoxicity in HFF cells incubated for 7 days by CellTiter-Glo assay; type: cell-based; details: human, hff, 168 h; time 7 day
[20] = Cytotoxicity in human C-33-A cells by CellTiter-Glo reagent assay; type: cell-based; details: C-33-A cells; method in brief: as §5
[21] = Selectivity index, ratio of CC50 for human PBMC to EC50 for inhibition of HIV1 92US727 replication in PHA-P-stimulated human PBMCs; type: toxicity; details: PBMCs, read-out: Ratio CC50/EC50; method in brief: as §4
[22] = as §6; type: cell-based; details: human, HFF cells; time 7 day
[23] = Cytotoxicity in HEK293 cells by CellTiter-Glo assay; details: human, HEK293 cells
[24] = Drug uptake in HFF cells at 1 uM incubated for 1 to 48 hrs using [14C]-labelled compound by liquid scintillation counting; type: ADME, cell-based; details: human, time 1-48 hrs
Method in brief: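 HFF cells exposed to 1 μM [14C]-labelled compound for 1 to 48 h. Cell-associated radioactivity measured in duplicate to assess uptake.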

[25] = Drug level in HFF cells treated with 1 uM [14C]-labelled ODE-Bn-PMEG assessed as compound levels incubated for 48 hrs by liquid scintillation counting; type: ADME, cell-based; details: human
[26] = Human alphaherpesvirus 2, HFF, 168 h
[27] = Human immunodeficiency virus 1, 92US727, PBMC, 168 h
[28] = Human papillomavirus 16, C-33-A, 48 h
[29] = human papillomavirus 18, C-33-A, 48 h
[30] = human papillomavirus 11, C-33-A, 48 h

Row | SMILES | Ratio CC50/EC50 [1] | Ratio [2] | CC50 [3] | Ratio CC50/EC50 [4] | EC50 [6] | Ratio [7] | CC50 ([9]; pbmc) | EC50 [10] | Ratio CC50/EC50 [11] | Ratio CC50/EC50 [12] | Ratio [13] | EC50 ([14]; c-33-a) | EC90 ([14]; time 48 hrs) | Ratio CC50/EC50 [15] | EC50 ([17]; c-33-a) | EC90 ([17]; time 48 hrs) | EC50 ([18]; c-33-a) | EC90 ([18]; time 48 hrs) | CC50 [20] | selectivity ratio [21] | further results
1 | CCCCCCCCCCCCCCCCCCOCCOP(=O)(COCCn1cnc2c(=O)[nH]c(N)nc21)OCc1ccccc1 (stereo in doubt; form 2) | 230 | >11 | 91000 nM | >130 | 400 nM | >14 | 70 nM | 390 nM | >24 | >71 | >7 | 140 nM | 890 nM | 230 | 80 nM | 720 nM | 410 nM | 1400 nM |  |  | EC50 ([5]; hff): 33 nM; Ratio CC50/EC50 [8]: 160; EC50 ([16]; pbmc): 4 nM; CC50 [19]: 5400 nM
2 | CCCCCCCCCCCCCCCCCCOCCOP(=O)(COCCn1cnc2c(=O)[nH]c(N)nc21)OCc1ccccc1 (stereo in doubt; form 3) | 120 | >7 | 83000 nM | >37 | 500 nM | >7 | 40 nM | 690 nM | >14 | >45 | >4 | 220 nM | 1500 nM | 170 | 270 nM | 1400 nM | 710 nM | 2500 nM | > 10000 nM | 16.3 | EC50 [5, 26]: 32 nM; selectivity ratio [8]: 190; EC50 [16, 27]: 3 nM; CC50 at 168 h [22]: 6100 nM
3 | Nc1nc2c(ncn2COCCO)c(=O)[nH]1 [ACYCLOVIR] |  |  |  |  |  |  |  |  |  |  |  |  |  |  |  |  |  |  |  |  | EC50 [5, 26]: 990 nM; selectivity ratio [8]: > 300; CC50 at 168 h [22]: > 300000 nM
4 | Nc1ccn(C[C@@H](CO)OCP(=O)(O)O)c(=O)n1.O.O [CIDOFOVIR] | >2 | 1 |  | >1 | 150000 nM | 1 |  | 150000 nM | 1 | >1 | 1 |  |  | >2 |  |  |  |  | > 300000 nM |  | CC50 [23]: > 300000 nM; EC50 [14, 28]: 220000 nM; EC90 [14, 28]: > 300000 nM; EC50 [17, 29]: 260000 nM; EC90 [17, 29]: > 300000 nM; EC50 [18, 30]: > 300000 nM; EC90 [18, 30]: > 300000 nM
5 | Nc1nc2c(ncn2CCOCP(=O)(O)O)c(=O)[nH]1 [GS-438] |  |  |  |  |  |  |  |  |  |  |  |  |  |  |  |  |  |  |  |  | Drug uptake [24]: Active; Drug uptake [25]: Active
6 | Cc1cn([C@H]2C[C@H](N=[N+]=[N-])[C@@H](CO)O2)c(=O)[nH]c1=O [ZIDOVUDINE] |  |  |  |  |  |  |  |  |  |  |  |  |  |  |  |  |  |  |  | > 250 | CC50 ([9]; PBMC cells): > 1000 nM; EC50 [16, 27]: 4 nM
